Active and inactive are the calls of the source. The calls are words filed in the database; no cut-off is given here.
Legend:
[1] = target: T1, Cathepsin Z (Homo sapiens, UniProt Q9UBR2); assay: Inhibition of human cathepsin X expressed in Pichia pastoris assessed as residual activity at 50 uM using Abz-FEK(Dnp)-OH as substrate incubated for 30 to 45 mins by fluorescence assay relative to control; conditions: time 30-45 min
Method in brief: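 Substrate was Abz-FEK(Dnp)-OH at 3.25 µM final, compound at 50 µM final. Fluorescence (ex 320/em 420 nm) was followed continuously for 30-45 min at 37 °C. Activity was taken from rates relative to no-compound velocity. Two experiments in duplicate.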

[2] = test system: PC-3; assay: Cytotoxicity against human PC-3 cells assessed as reduction in cell viability at 20 uM after 24 to 48 hrs by MTS assay; type: functional, cell-based; conditions: time 24-48 hrs
Method in brief: (§1)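 PC-3 cells seeded at 6.5×10^4 cells/mL in Advanced DMEM/F-12 with 10% FBS and exposed to compound at 10 or 20 µM for 24 h or 48 h. Means ± SD of three independent assays, each in triplicate.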

[3] = target: T1, Cathepsin Z; assay: Inhibition of human cathepsin X expressed in Pichia pastoris assessed as residual activity using Abz-FEK(Dnp)-OH as substrate incubated for 30 to 45 mins by fluorescence assay
[4] = test system: PC-3; assay: Cytotoxicity against human PC-3 cells assessed as reduction in cell viability at 10 uM after 24 to 48 hrs by MTS assay; type: functional, cell-based; conditions: time 24-48 hrs; method in brief: as §1
[5] = test system: PC-3; assay: Antimigratory activity against human PC-3 cells at 20 uM up to 72 hrs by xCELLigence based RTCA analysis; type: functional, cell-based; conditions: time hrs <=72
Method in brief: (§2)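 PC-3 cells grown in Advanced DMEM/F-12 (1:1) with 10% FBS, L-glutamine and penicillin/streptomycin. Fibronectin-coated (10 μg/mL) xCELLigence CIM plates held 2 × 10⁴ cells per well. Compound at 10 or 20 μM was added to complete medium (lower chamber) or serum-free medium (upper chamber), with 0.1% DMSO as control. Cell index was read every 15 min for 72 h. Migration was taken as the slope of the curve over a selected interval, normalized to DMSO-treated cells. Means ± SD, two independent assays in duplicate or triplicate.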

[6] = target: T2, Cathepsin S (Homo sapiens, UniProt P25774); assay: Inhibition of human cathepsin S expressed in Pichia pastoris using Z-VVR-AMC as substrate by fluorescence assay
Method in brief: (§3)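 Cathepsin S expressed in P. pastoris, assayed in 100 mM phosphate buffer pH 6.5 containing 5 mM cysteine, 1.5 mM EDTA and 0.1% PEG 8000 after 5 min activation at 37 °C. Substrate was fluorogenic Z-VVR-AMC.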
Target sequence in this assay (P25774 whole entry): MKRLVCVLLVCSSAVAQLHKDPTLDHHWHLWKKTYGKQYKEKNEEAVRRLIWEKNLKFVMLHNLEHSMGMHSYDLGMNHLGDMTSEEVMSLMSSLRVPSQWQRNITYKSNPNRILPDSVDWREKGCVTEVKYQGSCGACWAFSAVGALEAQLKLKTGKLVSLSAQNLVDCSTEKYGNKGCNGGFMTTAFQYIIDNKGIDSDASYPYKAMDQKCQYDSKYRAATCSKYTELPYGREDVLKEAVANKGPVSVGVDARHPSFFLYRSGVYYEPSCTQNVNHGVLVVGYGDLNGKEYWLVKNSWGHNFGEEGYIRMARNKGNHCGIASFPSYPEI

[7] = target: T2, Cathepsin S; assay: Inhibition of human cathepsin S expressed in Pichia pastoris at 100 uM using Z-VVR-AMC as substrate by fluorescence assay relative to control; method in brief: as §3
Target sequence in this assay (P25774 115-331 limits assumed): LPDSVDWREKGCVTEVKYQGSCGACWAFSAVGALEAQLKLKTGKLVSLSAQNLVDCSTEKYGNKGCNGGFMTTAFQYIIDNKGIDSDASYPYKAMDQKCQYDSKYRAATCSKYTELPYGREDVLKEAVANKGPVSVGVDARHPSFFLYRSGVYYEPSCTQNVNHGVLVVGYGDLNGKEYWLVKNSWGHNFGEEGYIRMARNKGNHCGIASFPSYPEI

[8] = test system: PC-3; assay: Antimigratory activity against human PC-3 cells at 10 uM up to 72 hrs by xCELLigence based RTCA analysis relative to control; type: functional; conditions: dose 20 µM; time hrs <=72; in the assay text read “at 20 uM” for “at 10 uM”; method in brief: as §2
[9] = target: Cathepsin B (Homo sapiens) (UniProt P07858); assay: Inhibition of human cathepsin B expressed in Escherichia coli at 100 uM using Abz-GIVRAK(Dnp)-OH as substrate by fluorescence assay relative to control
Method in brief: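 Cathepsin B exopeptidase activity: recombinant enzyme from E. coli in 60 mM acetate buffer pH 5.0 with 5 mM cysteine, 1.5 mM EDTA and 0.1% PEG 8000, activated 5 min at 37 °C. Fluorogenic substrate Abz-GIVRAK(Dnp)-OH.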

[10] = target: Procathepsin L (Homo sapiens) (UniProt P07711); assay: Inhibition of human cathepsin L expressed in Escherichia coli at 100 uM using Z-FR-AMC as substrate by fluorescence assay relative to control
Chain of Procathepsin L (Homo sapiens) (P07711 114-333 limits assumed): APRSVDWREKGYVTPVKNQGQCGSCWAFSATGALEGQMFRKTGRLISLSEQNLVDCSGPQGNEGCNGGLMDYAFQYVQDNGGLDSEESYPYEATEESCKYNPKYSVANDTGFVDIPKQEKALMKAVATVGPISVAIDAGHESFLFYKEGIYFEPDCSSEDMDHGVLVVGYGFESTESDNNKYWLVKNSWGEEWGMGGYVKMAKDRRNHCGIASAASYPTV

T1 sequence (Q9UBR2 whole entry): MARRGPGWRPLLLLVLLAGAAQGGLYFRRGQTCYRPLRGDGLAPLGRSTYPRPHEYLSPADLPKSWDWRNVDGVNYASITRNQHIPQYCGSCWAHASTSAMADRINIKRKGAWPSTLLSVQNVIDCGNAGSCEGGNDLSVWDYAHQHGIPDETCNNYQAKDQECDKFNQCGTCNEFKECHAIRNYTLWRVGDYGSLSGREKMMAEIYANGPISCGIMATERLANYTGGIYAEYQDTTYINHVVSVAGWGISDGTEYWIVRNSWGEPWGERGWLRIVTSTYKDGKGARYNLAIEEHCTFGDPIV

SMILES	Activity [1] [%]	further results
O=C(CSc1nc(-c2ccncc2)n[nH]1)c1ccc2c(c1)OCCO2	33	–
NC(=O)c1ccc(-n2cnnc2SCC(=O)c2ccc3c(c2)OCCO3)cc1	35	–
CC(C)n1cnnc1SCC(=O)c1cccc([N+](=O)[O-])c1	100	–
CC(C)n1cnnc1SCC(=O)c1ccccc1	100	–
COc1ccc(C(=O)CSc2nncn2C(C)C)cc1	66	–
CC(C)n1cnnc1SCC(=O)c1ccc(OCC(=O)O)cc1	85	–
O=C(COc1nnc[nH]1)c1ccc2c(c1)OCCO2	71	–
CCn1cnnc1SCC(=O)c1ccc2c(c1)OCCO2	24	–
CC(C)n1cnnc1SCC(=O)c1ccc2c(c1)OCO2	24	–
CC(C)n1cnnc1SCC(=O)c1c[nH]c2ccccc12	27	–
N#Cc1ccc(-n2cnnc2SCC(=O)c2ccc3c(c2)OCCO3)cc1	20	Activity [2]: Active; IC50 [3]: 12.4 µM; Activity [4]: inactive
Cn1cnnc1SCC(=O)c1ccc2c(c1)OCCO2	17	Activity [2]: inactive; IC50 [3]: 11.8 µM; Activity [5]: inactive
O=C(CSc1ncc[nH]1)c1ccc2c(c1)OCCO2	17	Activity [2]: inactive; IC50 [3]: 13.6 µM
CN(C)c1ccc(-n2cnnc2SCC(=O)c2ccc3c(c2)OCCO3)cc1	55	–
CO/N=C(\CSc1nncn1C(C)C)c1ccc2c(c1)OCCO2	90	–
CC(C)n1cnnc1SCC(O)c1ccc2c(c1)OCCO2 (configuration not stated)	98	–
CC(C)n1cnnc1SCC(=O)c1ccc(C#N)cc1	92	–
Cc1[nH]c2ccccc2c1C(=O)CSc1nncn1C(C)C	62	–
O=C(CSc1nccs1)c1ccc2c(c1)OCCO2	22	–
CCOC(=O)COc1ccc(C(=O)CSc2nncn2C(C)C)cc1	60	–
N#CCn1ccnc1SCC(=O)c1ccc2c(c1)OCCO2	12	IC50 [6]: 241 µM; inhibition [7]: 30%; Activity [8]: 21%; Activity [2]: inactive; IC50 [3]: 7.13 µM; inhibition [9]: 30%; inhibition [10]: 30%
O=C(CSc1cccs1)c1ccc2c(c1)OCCO2	39	–
CC(C)n1cnnc1SCC(=O)c1ccc(O)cc1	73	–
CC(C)n1cnnc1SCC(=O)c1ccc(OCC#N)cc1	69	–
CC(C)n1cnnc1SCC(=O)c1ccc(N(C)C)cc1	41	–
Cc1n[nH]c(SCC(=O)c2ccc3c(c2)OCCO3)n1	28	–
CC(C)Oc1ccc(C(=O)CSc2nncn2C(C)C)cc1	63	–
Cn1ccnc1SCC(=O)c1ccc2c(c1)OCCO2	15	Activity [2]: inactive; IC50 [3]: 9.54 µM; Activity [4]: inactive

More lines, main results first:

Activity [1] [%]	SMILES	further results
77	CC(C)n1cnnc1SCC(=O)c1ccc(Br)cc1	–
30	O=C(CSc1nc(C2CCCCC2)n[nH]1)c1ccc2c(c1)OCCO2	–
48	O=C(CSc1ccccc1)c1ccc2c(c1)OCCO2	–
22	O=C(CSc1nncn1-c1cccnc1)c1ccc2c(c1)OCCO2	–
15	CC(C)n1cnnc1SCC(=O)c1ccc2c(c1)OCCO2	Activity [2]: inactive; IC50 [3]: 11.5 µM
43	O=C(CSc1nc(C2CCCCC2)nn1C(=O)C1CCCCC1)c1ccc2c(c1)OCCO2	–
23	O=C(CSc1nnc[nH]1)c1ccc2c(c1)OCCO2	–
49	COc1ccccc1C(=O)CSc1nncn1C(C)C	–
73	COc1cccc(C(=O)CSc2nncn2C(C)C)c1	–
90	CC(C)n1cnnc1SCC(N)c1ccc2c(c1)OCCO2 (configuration not stated)	–
36	Cn1nnnc1SCC(=O)c1ccc2c(c1)OCCO2	–
37	O=C(CSc1nc(-c2ccccc2)n[nH]1)c1ccc2c(c1)OCCO2	–
80	CC(C)n1cnnc1SCC(=O)C(C)(C)C	–
75	Cc1ccc(C(=O)CSc2nncn2C(C)C)cc1	–

From ChEMBL document CHEMBL4680241, “Structure-activity relationships of triazole-benzodioxine inhibitors of cathepsin X” (Eur J Med Chem, 2020)
